Experimental data from ChEMBL document CHEMBL1152523, “3-Substituted phenylalanines as selective AMPA- and kainate receptor ligands” (Bioorg Med Chem, 2009).
Active and inactive are the calls of the source. The rule behind the calls is not given here.

Columns and labels:
Glutamate receptor 2 = Glutamate receptor 2 (Rattus norvegicus, UniProt P19491); assay: Displacement of [3H]AMPA from wild type rat GluR2 S1S2 ligand binding core
[1] = target: Glutamate receptor ionotropic, kainate 2 (Rattus norvegicus) (UniProt P42260); assay: Displacement of [3H]SYM2081 from rat recombinant iGluR6 expressed in baculovirus-infected insect Sf9 cells
Sequence of Glutamate receptor ionotropic, kainate 2 (Rattus norvegicus) (P42260 whole entry): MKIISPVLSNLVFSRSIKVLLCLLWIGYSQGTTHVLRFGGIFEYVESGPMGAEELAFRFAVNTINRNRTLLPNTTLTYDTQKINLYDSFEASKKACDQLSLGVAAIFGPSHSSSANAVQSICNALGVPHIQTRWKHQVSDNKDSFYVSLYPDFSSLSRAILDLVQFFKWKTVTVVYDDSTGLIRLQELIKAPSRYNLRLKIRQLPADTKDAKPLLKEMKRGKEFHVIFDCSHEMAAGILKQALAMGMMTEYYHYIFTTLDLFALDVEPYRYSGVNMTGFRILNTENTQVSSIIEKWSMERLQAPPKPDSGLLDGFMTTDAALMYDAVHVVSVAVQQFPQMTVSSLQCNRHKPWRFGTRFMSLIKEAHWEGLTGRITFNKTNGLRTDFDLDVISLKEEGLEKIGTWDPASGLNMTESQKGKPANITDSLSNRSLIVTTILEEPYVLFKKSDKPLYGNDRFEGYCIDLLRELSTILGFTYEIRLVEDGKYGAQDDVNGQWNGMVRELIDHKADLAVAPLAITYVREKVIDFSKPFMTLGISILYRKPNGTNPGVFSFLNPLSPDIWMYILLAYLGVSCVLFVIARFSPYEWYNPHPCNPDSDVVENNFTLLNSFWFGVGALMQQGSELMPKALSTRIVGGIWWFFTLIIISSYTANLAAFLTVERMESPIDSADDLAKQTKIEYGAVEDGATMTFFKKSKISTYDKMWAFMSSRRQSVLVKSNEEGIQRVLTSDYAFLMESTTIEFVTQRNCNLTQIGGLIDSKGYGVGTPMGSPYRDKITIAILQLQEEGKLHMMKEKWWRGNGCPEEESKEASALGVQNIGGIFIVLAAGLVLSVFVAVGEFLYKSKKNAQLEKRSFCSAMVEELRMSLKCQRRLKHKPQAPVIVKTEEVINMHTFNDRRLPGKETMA
Procedure, shortened: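 Recombinant rat iGluR6(V,C,R) expressed in baculovirus-infected Sf9 insect cells. Competition binding against [3H]-SYM 2081 radioligand. Three independent experiments, mean ± SEM.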

[2] = target: T1, Glutamate receptor ionotropic, kainate 1 (Rattus norvegicus, UniProt P22756); assay: Displacement of [3H]S-glutamate from rat GluR5 S1S2 ligand binding core expressed in Escherichia coli (DE3)
T1 sequence (P22756 whole entry): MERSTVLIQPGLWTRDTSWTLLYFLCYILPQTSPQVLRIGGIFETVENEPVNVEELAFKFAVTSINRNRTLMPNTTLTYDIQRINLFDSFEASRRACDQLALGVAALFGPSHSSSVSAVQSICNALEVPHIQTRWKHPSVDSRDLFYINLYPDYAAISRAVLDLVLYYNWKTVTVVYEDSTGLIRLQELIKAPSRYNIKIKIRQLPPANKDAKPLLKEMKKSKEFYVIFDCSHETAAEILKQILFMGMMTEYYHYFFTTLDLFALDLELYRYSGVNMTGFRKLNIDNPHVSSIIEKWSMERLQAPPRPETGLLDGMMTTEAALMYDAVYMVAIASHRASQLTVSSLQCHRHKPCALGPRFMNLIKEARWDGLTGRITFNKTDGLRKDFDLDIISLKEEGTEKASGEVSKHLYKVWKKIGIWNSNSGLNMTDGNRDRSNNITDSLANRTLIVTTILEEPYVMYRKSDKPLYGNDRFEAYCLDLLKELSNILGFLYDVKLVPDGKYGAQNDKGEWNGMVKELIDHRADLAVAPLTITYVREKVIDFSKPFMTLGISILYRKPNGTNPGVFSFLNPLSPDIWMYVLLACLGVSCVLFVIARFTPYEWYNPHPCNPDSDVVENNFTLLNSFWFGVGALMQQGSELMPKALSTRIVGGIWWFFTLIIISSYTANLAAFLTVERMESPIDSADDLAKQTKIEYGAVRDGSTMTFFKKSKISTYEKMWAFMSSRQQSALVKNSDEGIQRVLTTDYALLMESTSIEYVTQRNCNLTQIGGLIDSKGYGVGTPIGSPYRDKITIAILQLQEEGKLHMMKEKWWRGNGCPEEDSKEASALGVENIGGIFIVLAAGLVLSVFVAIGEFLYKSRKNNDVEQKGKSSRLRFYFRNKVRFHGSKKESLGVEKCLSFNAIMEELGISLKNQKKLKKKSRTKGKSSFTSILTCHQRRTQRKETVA

Rattus norvegicus = species: Rattus norvegicus; assay: Displacement of [3H]kainic acid from kainate receptor in rat cortical membrane; assay type: cell membranes
Procedure, shortened: (§1)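 Native rat brain membranes prepared per Ransom and Stec. Competition binding with 5 nM [3H]AMPA or 5 nM [3H]KA. Three independent experiments, mean ± SEM.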

[3] = target: Glutamate NMDA receptor (Rattus norvegicus) (UniProt P35439+Q00959+Q00960+Q00961+Q62645+Q8VHN2+Q9R1M7); assay: Displacement of [3H]CGP39653 from NMDA receptor in rat cortical membrane; assay type: cell membranes
Procedure, shortened: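 Rat brain membranes prepared per Ransom and Stec. Binding at the NMDA site measured with 2 nM [3H]CGP 39653. Three independent experiments, mean ± SEM.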

[4] = target: T1, Glutamate receptor ionotropic, kainate 1; assay: Displacement of [3H]SYM2081 from rat recombinant iGluR5-1b expressed in baculovirus-infected insect Sf9 cells
Procedure, shortened: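 Recombinant rat iGluR5(Q)1b expressed in Sf9 insect cells via baculoviral infection; competition binding against [3H]-SYM 2081 radioligand. Values from three independent experiments, expressed as mean ± SEM.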

[5] = Displacement of [3H]AMPA from AMPA receptor in rat cortical membrane; assay type: cell membranes; procedure, shortened: as §1

Sequence of Glutamate receptor 2 (P19491 whole entry): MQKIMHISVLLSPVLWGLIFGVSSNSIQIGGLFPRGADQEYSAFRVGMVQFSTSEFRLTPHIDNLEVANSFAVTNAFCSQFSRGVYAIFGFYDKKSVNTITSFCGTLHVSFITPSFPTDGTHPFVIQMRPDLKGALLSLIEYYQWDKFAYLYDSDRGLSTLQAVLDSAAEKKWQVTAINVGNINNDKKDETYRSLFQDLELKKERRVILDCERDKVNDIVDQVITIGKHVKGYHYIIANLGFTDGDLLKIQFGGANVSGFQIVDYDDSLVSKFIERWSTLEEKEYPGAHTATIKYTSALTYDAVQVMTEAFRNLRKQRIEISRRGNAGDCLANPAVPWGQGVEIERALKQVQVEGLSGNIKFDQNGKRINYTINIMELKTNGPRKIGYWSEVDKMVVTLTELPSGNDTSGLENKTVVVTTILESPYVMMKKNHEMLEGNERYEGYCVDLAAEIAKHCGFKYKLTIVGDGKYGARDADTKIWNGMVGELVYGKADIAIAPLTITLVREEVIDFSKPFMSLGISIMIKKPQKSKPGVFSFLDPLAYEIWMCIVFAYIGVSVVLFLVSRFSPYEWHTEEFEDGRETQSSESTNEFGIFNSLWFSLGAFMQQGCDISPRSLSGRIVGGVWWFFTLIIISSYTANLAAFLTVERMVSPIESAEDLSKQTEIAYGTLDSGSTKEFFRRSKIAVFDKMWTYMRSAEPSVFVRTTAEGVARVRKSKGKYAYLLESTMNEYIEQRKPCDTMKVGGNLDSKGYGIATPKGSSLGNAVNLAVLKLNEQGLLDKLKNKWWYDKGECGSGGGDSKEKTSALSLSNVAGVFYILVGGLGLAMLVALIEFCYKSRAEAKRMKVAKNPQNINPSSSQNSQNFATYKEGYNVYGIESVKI

Kd (Glutamate receptor 2) [µM]	Kd [2] [µM]	SMILES	Activity [1]	Activity (Rattus norvegicus)	Activity [3]	Ki [4] [µM]	IC50 [5] [µM]
146	3.94	N[C@@H](Cn1ccc(=O)n(Cc2ccccc2C(=O)O)c1=O)C(=O)O	inactive	inactive	inactive	–	–
–	–	NC(Cc1cccc(-c2ccc(CC(=O)O)cc2)c1)C(=O)O (stereo not drawn)	inactive	inactive	inactive	> 100	> 100
–	–	N[C@@H](Cc1cccc(-c2cccc(C(=O)O)c2)c1)C(=O)O	inactive	inactive	inactive	4.08	–
–	–	N[C@H](Cc1cccc(-c2cccc(C(=O)O)c2)c1)C(=O)O	inactive	inactive	inactive	> 1000	–
–	–	CC(C)(C)c1onc(OCP(=O)(O)O)c1C[C@H](N)C(=O)O	inactive	inactive	inactive	2.9	16
–	–	NC(Cc1cccc(-c2ccccc2C(=O)O)c1)C(=O)O (racemic)	inactive	inactive	inactive	> 100	> 100
–	–	NC(Cc1cc(Cl)c(Cl)c(-c2ccc(-c3nnn[nH]3)cc2)c1)C(=O)O (racemic)	inactive	inactive	inactive	> 100	> 100
–	–	NC(Cc1cc(Cl)c(Cl)c(-c2ccc(C(=O)O)s2)c1)C(=O)O (racemic)	inactive	inactive	inactive	≥ 100	61
–	–	NC(Cc1cc(Cl)c(Cl)c(-c2ccccc2-c2nnn[nH]2)c1)C(=O)O (racemic)	inactive	inactive	inactive	> 100	> 100
–	–	NC(Cc1cc(Cl)c(Cl)c(-c2cccc(-c3nnn[nH]3)c2)c1)C(=O)O (racemic)	inactive	inactive	inactive	≥ 100	> 100
–	–	NC(Cc1cc(Cl)c(Cl)c(-c2ccccc2O)c1)C(=O)O (racemic)	inactive	inactive	inactive	> 100	85
–	–	NC(Cc1cccc(Cc2ccccc2C(=O)O)c1)C(=O)O (racemic)	inactive	inactive	inactive	≥ 100	> 100
–	–	NC(Cc1cc(Cl)c(Cl)c(-c2ccc(C(=O)O)cc2)c1)C(=O)O (racemic)	inactive	inactive	inactive	> 100	42
–	–	NC(Cc1cc(Cl)c(Cl)c(-c2ccc([N+](=O)[O-])cc2)c1)C(=O)O (racemic)	inactive	inactive	inactive	> 100	> 100
–	–	NC(Cc1cc(Cl)c(Cl)c(-c2ccc(O)cc2)c1)C(=O)O (racemic)	inactive	inactive	inactive	> 100	33
–	–	NC(Cc1cc(Cl)c(Cl)c(-c2cccc(C(=O)O)c2)c1)C(=O)O (racemic)	inactive	inactive	inactive	2.8	> 100
–	–	NC(Cc1cccc(-c2ccc(C(=O)O)cc2)c1)C(=O)O (racemic)	inactive	inactive	inactive	> 100	41
–	–	NC(Cc1cccc(-c2cccc(CC(=O)O)c2)c1)C(=O)O (racemic)	inactive	inactive	inactive	≥ 100	> 100
–	–	NC(Cc1cccc(Cc2ccc(C(=O)O)cc2)c1)C(=O)O (racemic)	inactive	inactive	inactive	≥ 100	> 100
–	–	NC(Cc1cc(Cl)c(Cl)c(-c2cccc([N+](=O)[O-])c2)c1)C(=O)O (racemic)	inactive	inactive	inactive	> 100	> 100
–	–	NC(Cc1cccc(-c2cccc(C(=O)O)c2)c1)C(=O)O (racemic)	inactive	inactive	inactive	7.9	> 100
–	–	NC(Cc1cccc(Cc2cccc(C(=O)O)c2)c1)C(=O)O (racemic)	inactive	inactive	inactive	50	> 100
–	–	NC(Cc1cc(Cl)c(Cl)c(-c2cccc(O)c2)c1)C(=O)O (racemic)	inactive	inactive	inactive	> 100	4.6
–	–	NC(Cc1cc(Cl)c(Cl)c(-c2ccccc2C(=O)O)c1)C(=O)O (racemic)	inactive	inactive	inactive	> 100	> 100
